This is a sample that favours compounds with a hit; in the whole collection about 12% have one here.
CHOP inh: inhibitors of CHOP induction in ER stress response | CHO-K1 CHOP-promoter luciferase, tunicamycin-induced, 15-18 h | inhibition, % at 10 µM | 3.8% of 220,000 active | AID 2732;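 active means compounds that reduced the stress-induced luciferase reporter signal by more than about 70% of percent inhibition, limit read from the data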;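 further: 0% = tunicamycin plus vehicle and 100% = wells without tunicamycin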
b-catenin transl: alters nuclear translocation of beta-catenin in HeLa cells. 0.3% of 190,000 active. nuclear translocation activity, % at 5 µM. immunofluorescence imaging. AID 1665;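 active means nuclear translocation activity above 50% at 5 µM, with a well cell count of 50 or more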;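 further: per-cell ratio of nuclear to cytoplasmic median beta-catenin stain intensity; plate controls were DMSO negative control for no effect and GSK-3 inhibitor IX positive control for full effect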
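System: HeLa cells, endogenous beta-catenin; compound dosing: 5 µM primary single dose, 0.1% DMSO, 0.02–20 µM confirmation series; incubation: 24 h compound exposure at 37°C, 5% CO2; signal: beta-catenin immunofluorescence imaging with DAPI; evaluation: % activation, nuclear-to-cytoplasmic median beta-catenin signal ratio per cell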
Dynein transport: dynein cargo transport inhibition. z-score, hits read low. 0.47% of 220,000 active. 3617.4 mouse cells, GR-EGFP nuclear translocation imaging; test concentration mostly 20 µM; stimulated with dexamethasone, 1 µM; stronger effect = lower value;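 active means plate z-score of nuclear minus cytoplasmic receptor signal below a set negative limit, without overly bright fluorescence or cell loss, cut at about -3.5 in these data, passing the limit was not always enough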;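 further: z-score of nuclear minus cytoplasmic ring GR-EGFP intensity difference per well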
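Buffer or medium: tet-free, stripped-serum medium; reagent: dexamethasone at 1.0 µM final, 30 min; incubation: 48 h induction, 1 h compound, 30 min dex at 37 °C; measured by: formaldehyde fixation, Hoechst nuclear stain, 10x automated fluorescence imaging; read-out: nuclear-to-cytoplasmic GR-EGFP distribution per well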
L major viab: reduces viability of Leishmania major promastigotes | 9% of 200,000 active | resazurin fluorescence viability | inhibition, % at 10 µM; in the data active means inhibition above about 50%;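 further: promastigotes grown with compound for 44 hours at 28 °C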
Autophagy mod: autophagy modulation, high-content screen; MEF GFP-LC3 puncta imaging; test concentration mostly 10 µM; calls only at 10 µM (by protocol); 0.98% of 190,000 active;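 active means percentage of spot-positive cells more than 3 SD above its plate mean, without a fluorescence outlier flag or 80% toxicity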;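 further: spot-positive cell cutoff set from DMSO-treated cells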
MT stabilize HCS: stabilizes microtubules in HeLa cells | HeLa tubulin immunostaining HCS, 24 h; share of cells brighter than vehicle mean+2SD | % tubulin-high responders, % at 10 µM | 0.83% of 200,000 active;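 active means plate Z-score above 3 for both tubulin-high and condensed-nucleus cell shares, with cell loss under 80%, at 10 µM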;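 further: anti alpha tubulin signal scored within the nucleus-defined area of each cell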
Starred values were filed as active, the others as inactive; i = inactive; nt = no result given; + = active, no number.

SMILES | CHOP inh | b-catenin transl | Dynein transport | L major viab | Autophagy mod | MT stabilize HCS
CCOC(=O)C(=N/O)/C(C)=N/NC(=O)C(=O)Nc1ccc(Cl)cc1 | 72.7* | 0.1 | -1.06 | nt | nt | nt
O=C(C#Cc1cccc([N+](=O)[O-])c1)c1ccccc1 | 107.8* | nt | -0.977 | 11.4 | i | 3.0
Cc1nn(-c2ccccc2)c2c1C(c1ccc([N+](=O)[O-])cc1)C(C#N)=C(N)O2 (stereo unspecified) | 24.6 | -3.3 | -0.747 | nt | nt | nt
O=[N+]([O-])c1cccc(/C=N\N=C2c3ccccc3-c3ccccc32)c1O | 47.6 | 1.2 | 0.0918 | 74.3* | i | 3.4
CN(c1ccccc1C(=O)O)S(C)(=O)=O | -19.9 | -3.8 | -0.365 | -1.8 | i | 3.8
CC(=O)c1ccc(OCC(O)CN2CC(C)OC(C)C2)cc1 (stereo unspecified) | 9.5 | 0.1 | 0.134 | 36.8 | i | 2.5
COC(=O)c1ccc(N2C(=O)CC(SCC(=O)Nc3ccc(OC)cc3)C2=O)cc1 (stereo unspecified) | 14.9 | 0.1 | 0.517 | nt | nt | nt
COc1cc(OC)c(C(=O)NNC(=S)NC2CCCCC2)cc1OC | 24.1 | nt | -0.632 | 50.7* | i | 6.1
COc1ccc(N(CC(=O)NC2CCCCC2)C(=O)CNC(=O)c2ccco2)cc1 | -10.6 | 0.7 | -0.142 | -5.2 | i | 2.4
CN1CCN(S(=O)(=O)c2ccc(N3CCN(C(c4ccccc4)c4ccccc4)CC3)nc2)CC1 | -1.7 | -3.3 | 0.134 | 100.0* | i | 2.2
CCCn1c(=N)n(CC(=O)O)c2ccccc21 | -7.8 | nt | -0.293 | 4.5 | i | 1.4
O=C(COC(=O)c1cn(-c2ccccc2)nc1-c1ccccc1)c1ccc([N+](=O)[O-])cc1 | 49.2 | nt | -1.19 | 5.9 | i | 3.9
COc1ccc(-c2nc(-c3ccccc3)c(-c3cc([N+](=O)[O-])ccc3C)[nH]2)cc1OC | 26.5 | 2.0 | 0.528 | 65.4* | i | 1.3
c1ccc2c(c1)CC/C2=N/Nc1nc2ccccc2[nH]1 | -25.7 | 0.1 | -0.592 | 100.2* | i | 5.5
O=C(NC1=C(Nc2ccc(F)cc2)C(=O)c2ccccc2C1=O)c1ccc(Cl)cc1 | -12.4 | 0.3 | -0.285 | 95.9* | i | 2.7
O=[N+]([O-])c1ccccc1NCc1c(O)ccc2ccccc12 | 89.1* | 0.7 | -0.996 | nt | nt | nt
O=C(NN1C(=O)c2ccccc2NC1c1ccc([N+](=O)[O-])o1)c1ccc(Br)cc1 (stereo unspecified) | -17.3 | -5.0 | -0.821 | 95.5* | i | 2.3
C=CCN(c1ccccc1OC)S(=O)(=O)c1ccc(Cl)c(C(=O)Nc2ccc(N3CCOCC3)cc2)c1 | 20.1 | 3.2 | -0.391 | 18.7 | i | 3.8
CCN(CC)CCN1C(=O)c2ccccc2NC1c1ccc(Br)cc1 (stereo unspecified) | 9.7 | -0.2 | -0.183 | 97.3* | i | 3.5
CC(=O)NC(c1ccc(C)cc1)c1cc([N+](=O)[O-])c2cccnc2c1O (stereo unspecified) | 35.9 | 0.1 | -1.32 | -7.9 | i | 1.2
CC1CCCN(S(=O)(=O)c2ccc(Br)s2)C1 (stereo unspecified) | 22.8 | -0.8 | -0.822 | -4.7 | i | 2.9
COc1cc(CNCc2ccccn2)ccc1OCc1ccc(Cl)c(Cl)c1 | 23.3 | 4.6 | 1.04 | 100.0* | i | 2.6
O=C1NC(c2ccccc2)=C(c2nc3ccccc3s2)C(c2ccc(F)cc2)N1 (stereo unspecified) | 37.2 | -1.0 | 1.29 | 51.0* | i | 4.7
O=C(NCc1ccccc1)NC1CCS(=O)(=O)C1 (stereo unspecified) | 15.0 | 0.2 | 0.958 | 6.1 | i | 2.5
O=[N+]([O-])c1cccc(/C=N/n2c(-c3cccnc3)n[nH]c2=S)c1 | 1.2 | -0.6 | 1.7 | 55.0* | i | 2.5
SMILES | CHOP inh | b-catenin transl | Dynein transport | L major viab | Autophagy mod | MT stabilize HCS
CC1CCN(C(=O)CSCC(=O)Nc2nc(-c3cccs3)cs2)CC1 | 24.1 | -4.6 | -1.63 | -5.7 | i | 5.9
COc1cccc(NC(=O)/C=C/c2ccc([N+](=O)[O-])cc2)c1 | 6.4 | 2.9 | -3.02 | nt | nt | nt
S=C1NCCOCCOCCOCCNC(=S)N2CCOCCOCCN1CCOCCOCC2 | -0.3 | 0.1 | 0.188 | -7.6 | i | 1.3
CNc1ccc2nnc(C(F)(F)C(F)(F)C(F)(F)F)n2n1 | -6.5 | 0.5 | -0.147 | -7.3 | i | 2.1
CC(C)c1ccc(/C=N/NC(=O)CN(c2cccc(Cl)c2Cl)S(C)(=O)=O)cc1 | 85.9* | 0.5 | -0.208 | 13.3 | i | 2.3
COc1ccc(-c2cc(-c3nnc(COC(=O)c4ccncc4)o3)c3ccccc3n2)cc1OC | 24.0 | -4.1 | 0.0788 | 2.4 | i | 3.6
NNc1ccc(Cc2ccc(Cl)cc2Cl)nn1 | 18.5 | -1.4 | -0.412 | 91.0* | i | 1.8
CC(=O)NC(=S)Nc1ccc2oc(=O)ccc2c1 | 8.5 | -1.5 | 2.02 | nt | nt | nt
COc1ccccc1Nc1cc(C(=O)N2CCc3ccccc3C2)c2ccccc2n1 | 24.6 | -0.2 | 1.24 | 15.3 | i | 3.3
Cc1c(NC(=O)c2cccs2)cccc1C(=O)O | -27.8 | 0.4 | -0.00837 | 81.3* | i | 2.1
CCN(CC)c1ccc(CN2CCC(C(=O)NCc3ccc(C)cc3)CC2)cc1 | 13.4 | 0.0 | 0.001 | 48.2 | i | 1.4
O=C(O)CCCN1C(=O)/C(=C/c2ccncc2)SC1=S | -1.0 | 0.8 | -0.308 | nt | nt | nt
Cc1ccc(S(=O)(=O)N(Cc2ccccc2)Cc2ccco2)cc1 | 53.9 | -1.1 | -0.427 | 88.4* | i | 2.0
CN1c2ccccc2C(C)(C)[C@]12C=Cc1cc(O)ccc1O2 | 95.2* | 0.4 | -0.257 | 99.2* | i | 30.6*
Cc1cccc(N2CCN(C(=O)CC(NC(=O)c3ccccc3Cl)c3ccccc3)CC2)c1C (stereo unspecified) | 45.5 | nt | -0.345 | 95.0* | i | 2.2
CCCCCn1c(SCCc2ccccc2)nc2c1c(=O)[nH]c(=O)n2C | 93.5* | -1.8 | 2.95 | 3.2 | i | 0.5
CCOc1ccc2nc(N/C(N)=N/C(=S)Nc3ccc(OC)cc3)nc(C)c2c1 | 16.6 | 1.1 | 0.333 | 71.9* | i | 4.2

From PubChem BioAssay
